Apaf-1 inh = inhibitors of human Apaf-1 apoptosome, primary screen, biochemical, DEVD-Rh110 fluorescence, uHTS; Apoptotic protease-activating factor 1 (Homo sapiens), O14727; reconstituted apoptosome caspase-3 activity; inhibition, % at 20 µM; 330,000 tested, 0.71% active; active = inhibition of at least 40% at 20 µM;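 note: plate controls were DMSO wells for no effect and DEVD-CHO caspase inhibitor wells for full effect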
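Medium: Hepes buffer, pH 7.5 / System: biochemical Apaf-1 apoptosome reconstitution / Measured by: Rh110 fluorescence, excitation 480 nm, emission 540 nm / Times: compound with Apaf-1, dATP, procaspase-3 30 min, then 50 min reaction, room temperature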
UBC13 inh = UBC13 polyubiquitin chain formation inhibitors, primary screen, biochemical, TR-FRET, uHTS. Ubiquitin-conjugating enzyme E2 N (Homo sapiens), P61088. inhibition, % at 20 µM. AID 485273, 2010. 330,000 tested, 0.47% active; in the data active = inhibition above about 45%, passing the limit was not always enough
Target sequence (P61088 whole entry, looked up): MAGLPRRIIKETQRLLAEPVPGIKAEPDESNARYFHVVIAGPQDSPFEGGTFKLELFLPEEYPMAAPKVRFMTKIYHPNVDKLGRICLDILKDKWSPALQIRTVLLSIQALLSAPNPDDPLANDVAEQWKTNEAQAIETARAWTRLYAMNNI
MEKK2wt PB1 HTS = modulators of MEK5 binding to wildtype MEKK2, primary screen, biochemical, multiplex bead flow cytometry, Alexa488-MEK5; Mitogen-activated protein kinase kinase kinase 2 (Homo sapiens), Q9Y2U5; Alexa488-MEK5 binding to MEKK2 WT; actives lie on both sides; binding response (% of control), % at 10 µM; 290,000 tested, 1.1% active; AID 1531, 2009; in the data active = binding response below about 67% or above about 130%
MEKK3 PB1 HTS = modulators of MEKK3-MEK5 PB1 binding, primary screen, biochemical, wildtype MEKK3, multiplex bead flow cytometry, Alexa488-MEK5; Mitogen-activated protein kinase kinase kinase 3 (Homo sapiens), Q99759; bead-based flow cytometry, Alexa488-MEK5 binding to MEKK3; actives lie on both sides; 0 = blocked by unlabeled MEK5, 100 = vehicle; binding response (% of control), % at 10 µM; 290,000 tested, 1.4% active; AID 1529, 2009;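 active = binding response more than 3 SD above or below the average of its plate-row segment, actives on both sides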;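 note: Alexa488 bead fluorescence after subtracting the streptavidin-only scavenger bead signal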
MEKK2mut PB1 HTS = MEK5 binding signal on mutant MEKK2 PB1, primary screen, biochemical, multiplex bead flow cytometry, Alexa488-MEK5. Alexa488-MEK5 binding to MEKK2 mutant. percent response, % at 10 µM. 290,000 tested, 0.35% active. AID 1530, 2009; in the data active = percent response above about 24%, passing the limit was not always enough
UCH37 DUB inh = inhibitors of human UCH37 deubiquitinase, primary screen, biochemical, Ub-AMC cleavage, fluorescence; purified proteasome/UCH37; inhibition, % (no concentration beside the values); 330,000 tested, 0.33% active; AID 588478, 2011; Ubiquitin carboxyl-terminal hydrolase isozyme L5 (Homo sapiens), Q9Y5K5;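 active = mean inhibition over replicate wells above about 20%, limit read from the data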;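 note: 0% = compound-free wells with enzyme and 100% = wells lacking proteasome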
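Material: human UCH37 enzyme supplied as purified proteasome complex / Amount: 0.15 nM proteasome as dispensed / Buffer or medium: pH 7.4 Tris-HCl (50 mM) with ovalbumin, ATP-MgCl2, DTT / Times: preincubation 30 min, reaction 25 min, room temperature / Technique: AMC fluorescence from Ub-AMC cleavage, excitation 355 nm, emission 460 nm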
Casp3 UBC13 ctr = CASP3 inhibitor validation, counterassay for project on UBE2N polyubiquitination blockers, biochemical, one dose | 1,400 tested, 4% active | AID 488856, 2010 | inhibition, % at 20 µM | Recombinant caspase-3, Caspase-Glo 3/7 luminescence, 60 min | shares compounds with UBC13 inh;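 active = mean inhibition across replicates above about 26%, limit read from the data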;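 note: plate controls were DMSO with caspase-3 for no effect and DMSO wells lacking enzyme for full effect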
Target sequence (P42574 whole entry, looked up): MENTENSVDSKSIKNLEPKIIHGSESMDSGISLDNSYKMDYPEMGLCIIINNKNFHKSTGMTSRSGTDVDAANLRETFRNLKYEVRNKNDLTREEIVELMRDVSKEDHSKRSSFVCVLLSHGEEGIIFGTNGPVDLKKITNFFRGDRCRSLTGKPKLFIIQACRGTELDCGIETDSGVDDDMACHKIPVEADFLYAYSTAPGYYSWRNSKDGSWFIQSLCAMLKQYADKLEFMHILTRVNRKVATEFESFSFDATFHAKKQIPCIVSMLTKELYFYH
UBC13 conf = UBC13 polyubiquitination inhibitors, single-point retest, confirmation, biochemical, TR-FRET, single concentration | shares compounds with UBC13 inh | inhibition, % at 10 µM | 1,400 tested, 68% active | AID 488859, 2010; in the data active = inhibition above about 45%
Numbers without * were called inactive; i = inactive; . = no result shown. In the library only some 3% were active in any assay of this set; here they are far more common.

SMILES	Apaf-1 inh	UBC13 inh	MEKK2wt PB1 HTS	MEKK3 PB1 HTS	MEKK2mut PB1 HTS	UCH37 DUB inh	Casp3 UBC13 ctr	UBC13 conf
O=C1c2cccc3cccc(c23)C(=O)N1CC1CCN(CC(O)COc2ccc3ccccc3c2)CC1 (stereo not given)	36	79*	.	.	.	-25	-1	85*
COc1ccc(NC(=O)Cn2nc3n(c2=S)CCC3)cc1	-5	-1	104	102	-2	3	.	.
Cc1ccc2c(c1)c(N=NC(N)=S)c(O)n2Cc1ccccc1	0	79*	92	87	-2	.	0	46*
O=C(O)c1[nH]c2ccccc2c1CC(=O)N1CCOCC1	-1	-1	95	96	-23	-2	.	.
Oc1[nH]c2ccccc2c1N=NC(=S)NCC1CCCO1 (stereo not given)	1	98*	90	103	12	9	2	102*
CN1/C(=C\C(=O)c2cncc(Br)c2)C(C)(C)c2ccccc21	11	-4	97	98	-3	-10	.	.
NC(=S)N=Nc1c(O)n(CCCl)c2ccc(Br)cc12	-2	58*	96	92	-15	4	-1	30
COc1ccc(/C=C2/Sc3ccc(C(=O)N4CCc5ccccc5C4)cc3NC2=O)cc1	5	8	100	104	0	3	.	.
NCCCn1c(C(=O)c2cc(Cl)c(N)c(Cl)c2)c2ccccc2[n+]1[O-]	6	97*	.	.	.	1	1	100*
CCOC(=O)c1c(CN2CCCCC2)oc2ccc(O)cc12	-5	53*	101	99	15	2	0	54*
C/C(Cl)=C\CSc1nnc2n(N)c(=O)c3ccccc3n12	10	6	104	102	1	3	.	.
CCOC(=O)c1c(C(C)(C)C)oc2ccc(O)cc12	16	55*	98	99	4	-4	-5	54*
Cc1ccc(S(=O)(=O)N2CCOCC2)cc1C(=O)OCC(=O)NCCc1ccccc1	-7	6	.	.	.	2	.	.
Cc1c(NC(=O)/C=C/c2cn(-c3ccccc3)nc2-c2ccccc2)c(=O)n(-c2ccccc2)n1C	15	-9	98	102	-5	2	.	.
CCc1ccc(OCCNc2cc(N3CCNC(C)C3)ccc2[N+](=O)[O-])cc1 (stereo not given)	75*	68*	.	.	.	12	-4	55*
CCOC(=O)N1CCN(c2nnc(-c3ccc(C)cc3)c3ccccc23)CC1	13	-8	95	96	-4	5	.	.
N#Cc1ccc(OCC(=O)NNC(=S)NC(=O)C2CC2)cc1	-3	106*	.	.	.	.	-1	102*
CC(=O)c1cccc(NC(=O)CSc2nc3ccccc3c(=O)n2CCCN2CCOCC2)c1	0	5	.	.	.	3	.	.
Cc1sc2nc(C(C)Nc3ccccc3N3CCOCC3)[nH]c(=O)c2c1C (stereo not given)	2	74*	99	99	4	-6	-1	87*
NCCNc1cc(N2CCCC2)ccc1[N+](=O)[O-]	-5	-87	105	101	-1	10	.	.
CC(=O)Nc1ccc(C=NOCC(=O)Nc2ccc(C)cc2)cc1	.	.	.	.	.	1	.	.
N=c1n(Cc2ccccc2)c2ccccc2n1Cc1ccccc1	13	24	106	95	-2	6	.	.
COC(=O)c1sccc1NC(=O)c1cc2c(s1)CCCC2	3	46*	.	.	.	-7	58*	20
Cc1cccc(NC(=S)N=Nc2c(O)[nH]c3ccccc23)c1	2	60*	93	96	0	8	2	76*
Cc1nc2ccccn2c1C(=O)N/N=C/c1ccccc1[N+](=O)[O-]	-28	63*	102	108	0	.	-5	-3
SMILES	Apaf-1 inh	UBC13 inh	MEKK2wt PB1 HTS	MEKK3 PB1 HTS	MEKK2mut PB1 HTS	UCH37 DUB inh	Casp3 UBC13 ctr	UBC13 conf
NC1=NC(=O)C(Cc2ccc(F)cc2)S1 (stereo not given)	-11	-1	100	104	-1	.	.	.
N#CC1=C(N)NC(SCc2ccc(Cl)cc2)=C(C#N)C12CCCCC2	23	0	102	102	3	0	.	.
Cc1ccccc1CN1CCC(CNC(=O)C2CCCN(c3ncnc4c3nc3n4CCCCC3)C2)CC1 (stereo not given)	9	72*	115	99	15	5	1	90*
Cc1cc(C)c2[nH]c(O)c(N=NC(=S)NCC3CCCO3)c2c1 (stereo not given)	-12	91*	84	76	-7	3	-6	94*
COc1ccccc1NC(=O)c1c(N=Cc2c(O)ccc3ccccc23)cnn1C	0	58*	100	105	-5	3	0	66*
O=C(COC(=O)c1cc(=O)[nH]c(=O)[nH]1)Nc1cccc(Cl)c1	3	66*	.	.	.	1	3	51*
CCc1ccc(C(=O)Nn2c(C)nc3ccccc3c2=O)cc1	1	60*	112	108	8	3	-2	64*
O=C1CC(c2ccc(F)cc2)C(n2cncn2)C(O)=C1C1NCCc2ccccc21 (stereo not given)	-6	54*	99	106	-3	3	-1	9
O=S(=O)(Nc1nc2ccccc2[nH]1)c1ccc(Cl)cc1	4	52*	97	101	1	2	-2	49*
Fc1cccc(CCN2CCNC[C@@H]2Cc2ccccc2)c1	4	-11	110	102	5	2	.	.
O=C(CN1C(=O)NC2(CCCC2)C1=O)NCCC1=CCCCC1	-11	97*	100	101	16	5	-1	6
COc1ccc2ccccc2c1CNC(C)c1ccccc1 (stereo not given)	0	2	118	104	5	3	.	.
COc1ccc(Nc2nc(NC(C)(C)C)nc(N3CCOCC3)n2)c(OC)c1	10	-4	103	98	1	0	.	.
COc1ccccc1NC(=O)CCC(=O)OCc1ccc([N+](=O)[O-])cc1	6	-3	103	103	0	-1	.	.
CC(C)(C)c1ccc(C(=O)N/N=C/c2ccccn2)cc1	9	65*	97	97	1	.	5	87*
